Experimental findings from article PMC11044220 (ACS Omega, 2024) are described below.

The test system of assay [1] is HepG2 cells. Kind of assay: Cell cycle analysis by flow cytometry. The format is cell-based, human. The settings on record: for percentage of cells at the G1 phase: IC50 concentration (4.23 μM), control 50.7%. In short, it runs like this: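 HepG2 cells were treated for 48 h with 4.23 μM test compound, alongside untreated controls. DNA content was analysed by FACS to give the percentage of cells in G1, S and G2/M. The pre-G1 fraction was scored as the apoptotic (DNA-fragmented) population. Fold changes were expressed relative to the untreated control.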

For a further assay, the target named is EGFR-TK (Homo sapiens, UniProt P00533). Kind of assay: EGFR-TK enzyme assay. The format is biochemical.
EGFR-TK, sequence (P00533 25-1210): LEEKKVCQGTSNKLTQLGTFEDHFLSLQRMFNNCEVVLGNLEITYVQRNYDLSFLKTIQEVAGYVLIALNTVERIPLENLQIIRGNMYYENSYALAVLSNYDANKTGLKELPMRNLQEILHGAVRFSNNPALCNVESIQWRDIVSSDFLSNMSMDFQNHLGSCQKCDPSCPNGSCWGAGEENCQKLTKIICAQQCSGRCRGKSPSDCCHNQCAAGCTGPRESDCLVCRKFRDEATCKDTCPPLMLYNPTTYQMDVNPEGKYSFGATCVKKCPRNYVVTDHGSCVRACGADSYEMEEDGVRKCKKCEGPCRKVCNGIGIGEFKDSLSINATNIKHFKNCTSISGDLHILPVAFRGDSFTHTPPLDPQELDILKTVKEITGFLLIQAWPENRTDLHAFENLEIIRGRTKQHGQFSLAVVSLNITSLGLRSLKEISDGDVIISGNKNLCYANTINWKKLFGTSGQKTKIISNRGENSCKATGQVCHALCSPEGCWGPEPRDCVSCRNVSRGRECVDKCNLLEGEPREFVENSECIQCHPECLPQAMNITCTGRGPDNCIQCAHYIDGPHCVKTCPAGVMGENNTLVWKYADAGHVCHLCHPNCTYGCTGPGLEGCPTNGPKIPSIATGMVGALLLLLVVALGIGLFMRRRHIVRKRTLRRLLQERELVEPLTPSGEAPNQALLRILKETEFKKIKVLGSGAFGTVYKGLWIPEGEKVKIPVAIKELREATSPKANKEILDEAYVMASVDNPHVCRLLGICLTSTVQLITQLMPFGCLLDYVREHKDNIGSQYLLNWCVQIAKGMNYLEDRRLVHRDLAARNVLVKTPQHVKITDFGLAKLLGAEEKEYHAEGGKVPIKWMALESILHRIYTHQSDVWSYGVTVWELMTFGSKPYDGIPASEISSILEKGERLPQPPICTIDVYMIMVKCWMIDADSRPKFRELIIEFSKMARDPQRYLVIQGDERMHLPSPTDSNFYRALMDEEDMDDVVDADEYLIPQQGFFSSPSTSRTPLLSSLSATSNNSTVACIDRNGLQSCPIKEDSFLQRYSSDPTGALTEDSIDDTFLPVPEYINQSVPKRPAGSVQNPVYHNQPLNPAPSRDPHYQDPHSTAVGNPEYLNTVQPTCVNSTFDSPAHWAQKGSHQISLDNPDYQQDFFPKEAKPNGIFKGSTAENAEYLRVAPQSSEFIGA
For assay [2], the system named is HepG2 cells. Briefly: Annexin V-FITC/PI dual staining apoptosis assay. The assay is classed as cell-based, human.
The next assay concerns Bax. Briefly: qRT-PCR for apoptotic markers: Bax. The format is cell-based. For orientation: Quantitative PCR measures a nucleic acid by following its amplification.
Another assay relates to Bcl2. Kind of assay: qRT-PCR for apoptotic markers: Bcl2. The assay is classed as cell-based.
Assay [3] concerns HepG2 cells. Briefly: Mitochondrial membrane potential. The settings on record: HepG2, 48 h, 4.23 μM (IC50 concentration). The assay is classed as cell-based, human. Put shortly:
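Whole HepG2 cells were incubated with 4.23 μM test compound for 48 h, then labelled with a green fluorescent mitochondrial dye. The percentage of cells with depolarised mitochondrial membranes was measured and expressed as fold relative to untreated HepG2 cells.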

The next assay relates to p53. Kind of assay: qRT-PCR for apoptotic markers: p53. The format is cell-based.
In assay [4] the test system is HepG2 liver cancer cell line. The settings on record: read-out: IC50 (μM) HepG2, MTT assay, mean of three independent replicates ± SE. (Tetrazolium assays rely on reduction of a dye to a coloured formazan, in cell work by metabolically active cells.)

Regarding `O=C(NN=C(c1ccccc1)c1ccccc1)/C(=C/c1ccc(F)cc1)NC(=O)c1ccccc1` [compound 5, (Z)-N-(3-(2-(Diphenylmethylene)hydrazinyl)-1-(4-fluorophenyl)-3-oxoprop-1-en-2-yl)benzamide], in the assay with HepG2 cells [1] (HepG2, 48 h), the “percentage of cells at the G1 phase” value worked out at 64.2%.
For orientation: IC50 means the point on the concentration scale where inhibition reaches its midpoint. On to `O=C1/C(=C/c2ccc(F)cc2)N=C(c2ccccc2)N1c1ccc(S(=O)(=O)Nc2ncccn2)cc1` [compound 6, (Z)-4-(4-(4-Fluorobenzylidene)-5-oxo-2-phenyl-4,5-dihydro-1H-imidazol-1-yl)-N-(pyrimidin-2-yl)benzenesulfonamide], for which the IC50 on EGFR-TK came out at 0.13 µM. The “percentage of cells at the G1 phase” value with HepG2 cells [1] (HepG2, 48 h) turned out to be 64.2%. Besides, the “cells at the pre-G1 phase” value in the assay on HepG2 cells [1] (HepG2, 48 h, IC50 concentration, control 2.5%) turned out to be 55.5%. For the same compound, the “cell cycle arrest at the G1 phase, fold compared to untreated HepG2 control” value in the assay with HepG2 cells [1] (HepG2, IC50 concentration) came to 1.28 fold. For the same compound, in the assay on HepG2 cells [2] (HepG2, 48 h, IC50 concentration (4.23 μM), control 2.5%), the “total apoptotic cells (early and late apoptosis and necrosis)” value is 55.5%. The “ratio of both early and late apoptosis” value in the assay with HepG2 cells [2] (HepG2, IC50 concentration, control 0.7%) was 44.8%. For the same compound, the “Bax level, fold change compared with no treatment control” value with Bax is 3.7 fold. Moreover, the “Bcl2 level, fold change” value in the assay with Bcl2 was found to be 0.38 fold. Besides, the “decrease of MMP level, fold compared with untreated control HepG2” value with HepG2 cells [3] is 2.84 fold. The “p53 level, fold change compared with no treatment control” value in the assay with p53 is given as 4.7 fold.
Regarding `O=C1NN(c2ccccc2)C(c2ccccc2)=N/C1=C\c1ccc(F)cc1` [compound 7, (Z)-5-(4-Fluorobenzylidene)-2,3-diphenyl-1,2-dihydro-1,2,4-triazin-6(5H)-one], in assay [4], the IC50 was 5.89 ± 0.19 µM.
